Test results taken from article PMC9890663 (RSC Advances, 2023).
In brackets after ≈: the same amount, converted by molar mass. Several values for one entry are separate records, joined by “and”; a condition that tells them apart may be missing. Identical values can stand only once. Like-named read-outs stand apart in the source and are kept apart here.

Experiments:
[1] = tested on: Chromobacterium violaceum CV026; experiment: Anti-quorum sensing disc assay, violacein production; assay type: cell-based; details: 100 μg per disc
Procedure, shortened: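 Agar-overlay disc assay. Inocula were grown overnight in LB at 30 °C and 180 rpm, with antibiotic for CV026. 50.0 μL of culture was seeded into 0.3% semi-solid LB agar and overlaid on LB plates. CV026 received N-hexanoyl-L-homoserine lactone (final 5.0 μM); S. marcescens ATCC 27117 received no autoinducer. Compound was placed on sterile discs and plates incubated overnight at 30 °C. Pigment inhibition was scored as white halo width (mm), distinct from growth-clearance zones.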

[2] = tested on: calf thymus DNA (ct-DNA); experiment: Competitive EthBr-ct-DNA fluorescence emission study; assay type: binding
Procedure, shortened: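 Ethidium bromide displacement on calf thymus DNA in PBS pH 7.4, with ct-DNA quantified by A260 (ε 6.6 × 10^3 M−1 cm−1). [DNA]/[EthBr] was held at 10 while test compound (10 mM DMSO stock) was increased. Excitation was 545.0 nm, emission 550.0–750.0 nm. Ksv and Kq (τ0 10^-8 s) came from the Stern–Volmer equation; KA and n from a log(F0−F)/F vs log[complex] plot.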

[3] = tested on: C. albicans ATCC 10231; experiment: Biofilm formation assay, crystal violet staining; assay type: cell-based, Candida albicans; details: MIC of the complexes applied
Procedure, shortened: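 Candida albicans ATCC 10231 biofilm assay, starting inoculum 1 × 10^6 cfu mL−1. Test compound was applied as two-fold serial dilutions from 3.5 down to 0.05 μg mL−1, then incubated 48 h at 37 °C. Adherent biomass was stained with crystal violet and read at 590.0 nm. The assay was repeated three times.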

[4] = tested on: MRC-5 cells; experiment: Antiproliferative activity, MTT assay; assay type: cell-based, human
[5] = molecular target: bovine serum albumin (BSA) (Bos taurus, UniProt P02769); experiment: BSA fluorescence emission quenching; assay type: binding
Chain of bovine serum albumin (BSA) (P02769 25-607): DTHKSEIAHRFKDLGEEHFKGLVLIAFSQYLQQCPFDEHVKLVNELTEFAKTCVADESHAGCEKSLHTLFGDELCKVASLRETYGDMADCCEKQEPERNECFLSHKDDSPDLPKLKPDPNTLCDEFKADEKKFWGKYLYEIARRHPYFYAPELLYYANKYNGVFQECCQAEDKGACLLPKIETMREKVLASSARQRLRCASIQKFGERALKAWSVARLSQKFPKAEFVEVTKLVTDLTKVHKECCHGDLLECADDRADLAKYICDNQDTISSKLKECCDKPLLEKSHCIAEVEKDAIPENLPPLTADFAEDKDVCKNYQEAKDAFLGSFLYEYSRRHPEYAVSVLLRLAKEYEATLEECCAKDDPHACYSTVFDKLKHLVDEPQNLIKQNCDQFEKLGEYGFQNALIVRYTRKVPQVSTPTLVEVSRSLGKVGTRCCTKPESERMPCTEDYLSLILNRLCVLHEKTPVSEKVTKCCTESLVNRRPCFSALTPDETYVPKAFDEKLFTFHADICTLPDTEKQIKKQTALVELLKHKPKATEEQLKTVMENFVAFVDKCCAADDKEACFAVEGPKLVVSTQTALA
Procedure, shortened: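 Tryptophan fluorescence quenching of 5 μM BSA in PBS pH 7.4, titrated with test compound (DMSO stock) up to 130 μM. Excitation was 290.0 nm and spectra were recorded at 295.0–500.0 nm, with quenching monitored at 365.0 nm. Ksv came from a Stern–Volmer plot, and Kq from Ksv with τ0 of 10^-8 s. KA and binding-site number n came from a log(F0−F)/F vs log[complex] plot.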

[6] = tested on: S. aureus ATCC 25923; experiment: MIC, broth microdilution; assay type: cell-based; details: Staphylococcus aureus, ATCC25923, 24 h
Procedure, shortened: (§1)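 Broth microdilution. S. aureus ATCC 25923 followed CLSI M07-A8 at 5 × 10^5 cfu mL−1; Candida strains followed EUCAST yeast method v7.3.1 at 1 × 10^5 cfu mL−1. Test compound from a 50 mg mL−1 DMSO stock was tested from 500 μg mL−1 downward, with final DMSO <1% v/v. MIC was the lowest concentration inhibiting growth after 24 h at 37 °C, read on a plate reader.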

[7] = tested on: C. albicans ATCC 10231; experiment: Inhibition of hyphae formation on Spider medium; assay type: cell-based, Candida albicans; details: 0.5 × MIC, vs DMSO control
[8] = tested on: C. albicans ATCC 10231; experiment: MIC, broth microdilution; assay type: cell-based; details: Candida albicans, ATCC10231, 24 h
Procedure, shortened: as §1

[9] = tested on: P. aeruginosa PAO1; experiment: MIC, broth microdilution; assay type: cell-based; details: Pseudomonas aeruginosa, PAO1, 24 h
[10] = tested on: C. albicans; details: cited from earlier work
[11] = tested on: calf thymus DNA (ct-DNA); details: DNA intercalator; cited from earlier work

{[Ag(NO3)(py-2pz)]·0.5H2O}n [Complex 4]
clear zones of inhibition (antibacterial effect) [1]: 5 mm
Hypochromism ([2]; EthBr-ct-DNA fluorescence): 15.4%
K sv ([2]; Stern-Volmer constant, EthBr-ct-DNA, PBS pH 7.4): (1.14 ± 0.01) × 10^3 M^−1
K A ([2]; binding constant, ct-DNA): 2000 M⁻¹
K q ([2]; quenching constant, EthBr-ct-DNA): 1.14e+11 M⁻¹ s⁻¹
percentage of the formed C. albicans biofilms [3]: 62%
fold less toxic against MRC-5 than AgSD [4]: 1.7 fold
Hypochromism ([5]; BSA fluorescence at 365.0 nm): 60.5%
K sv ([5]; Stern-Volmer constant, BSA 5 μM, PBS pH 7.4): (2.10 ± 0.02) × 10^4 M^−1
K A ([5]; binding constant, BSA): 21500 M⁻¹
K q ([5]; quenching rate constant, BSA): 2.1e+12 M⁻¹ s⁻¹

COC(=O)c1cnc(-c2cnccn2)cc1C(=O)OC [py-2pz, dimethyl 6-(pyrazine-2-yl)pyridine-3,4-dicarboxylate]
MIC [6]: > 1830 µM and > 500 µg/mL
C. albicans hyphae formation [7]: did not show a potency to inhibit C. albicans filamentous growth
IC50 ([4]; Homo sapiens, MRC5, 48 h, MRC-5, 48 h treatment): 120 µg/mL (≈ 439 µM)
MIC [8]: > 1830 µM and > 500 µg/mL
MIC [9]: > 1830 µM and > 500 µg/mL

[CuCl2(py-2metz)]n
MIC [10]: 31.25 µg/mL

C[n+]1c2ccccc2c(-c2c3ccccc3[n+](C)c3ccccc23)c2ccccc21 [lucigenin]
Hypochromism [11]: 50%
